Measurements as given in ChEMBL document CHEMBL2146361, “Identification of novel α7 nicotinic receptor ligands by in silico screening against the crystal structure of a chimeric α7 receptor ligand binding domain” (Bioorg Med Chem, 2012).

Each compound was assayed against Neuronal acetylcholine receptor subunit alpha-7 (Homo sapiens, UniProt P36544) (assay: Displacement of [3H]epibatidine from chimeric human alpha7-5-HT3A receptor expressed in HEK293 cells after 2 hrs by scintillation counter analysis).
Chain of Neuronal acetylcholine receptor subunit alpha-7 (P36544 23-502 limits assumed): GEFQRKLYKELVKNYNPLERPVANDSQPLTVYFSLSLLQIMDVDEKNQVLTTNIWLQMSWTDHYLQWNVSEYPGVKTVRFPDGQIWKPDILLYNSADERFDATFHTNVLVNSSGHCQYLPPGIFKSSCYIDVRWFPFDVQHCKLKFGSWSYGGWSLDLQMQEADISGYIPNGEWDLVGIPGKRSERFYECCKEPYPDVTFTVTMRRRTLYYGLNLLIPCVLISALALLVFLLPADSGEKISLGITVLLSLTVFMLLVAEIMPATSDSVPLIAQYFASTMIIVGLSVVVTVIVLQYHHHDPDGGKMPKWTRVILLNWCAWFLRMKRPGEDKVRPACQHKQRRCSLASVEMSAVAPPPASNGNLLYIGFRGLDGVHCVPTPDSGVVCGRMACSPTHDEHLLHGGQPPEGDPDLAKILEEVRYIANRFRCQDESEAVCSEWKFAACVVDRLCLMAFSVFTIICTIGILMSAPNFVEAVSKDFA
Type: cell-based
Outline: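 HEK293 cells grown in DMEM:F12 with 10% fetal calf serum at 37 °C, 7% CO₂, transiently transfected (PEI) and harvested after 2–3 days. 50 μg membranes incubated in 10 mM HEPES pH 7.4 with 3 nM [³H]epibatidine, ≥2 h at 4 °C, 10-point competition; non-specific binding with 3 mM (−)-nicotine.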

CC1C(c2ccccc2)NC(c2ccccc2)C(C)C1(C)O (configuration not stated) and CC1/C(=N/O)CC(c2ccccc2)N(C)C1c1ccccc1 (configuration not stated) are within 0.2 log units of each other in pKi: 5.4 for the first, 5.3 for the second.

Compared with COc1cc2c(cc1OC)C1CC(c3ccccc3)CCN1CC2 (configuration not stated), CC1CCN2CCc3c([nH]c4ccccc34)C2C1 (configuration not stated) is higher in pKi: 5.8 for the first, 6.4 for the second.

Going from CN1CCc2[nH]c3ccccc3c2C1 to c1ccc(C2CN3CCC2CC3)cc1 (configuration not stated), the pKi rises from 5.2 to 6.7.

N#CCOCC(O)C[n+]1ccccc1 (configuration not stated) and CC1CCN(CC(O)COc2ccc(-c3ccccc3)cc2)CC1 (configuration not stated) are within 0.2 log units of each other in pKi: 5.6 for the first, 5.7 for the second.

In the case of CC1CC2(CCCCCC2)NCc2ccccc21 (configuration not stated), the pKi is reported as 5.1.

Compound Clc1ccc(C2CC3CCC2N3)cn1 (configuration not stated) [EPIBATIDINE] has a pKd of 8.2.

First: c1ccc(C2CN3CCC2CC3)cc1 (configuration not stated)
Second: CC1CCN2CCc3c([nH]c4ccccc34)C2C1 (configuration not stated)
The Ki of the first is 2-fold lower: 0.2 µM for the first, 0.4 µM for the second.
